FN deposition inh: fibronectin deposition inhibition | AH1F fibroblasts, Alexa488-fibronectin deposition fluorescence, overnight | inhibition, % at 12.6 µM | 350,000 compounds, 0.086% hits;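 active = mean inhibition across replicates of 30% or more, regardless of how many single replicates reach that level; inconclusive = mean under 30% yet at least half of replicates reach 30%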;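 also: positive control wells lacked labelled fibronectin entirely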
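Material: AH1F fibroblast monolayer depositing Alexa488-labelled fibronectin into matrix / Amount: 10000 AH1F cells per well / Signal: fluorescence 485/525 nm / Medium: DMEM, 2% serum / Compound: single dose, pinned / Incubation: 1 h cell adhesion before compound, then overnight fibronectin incubation / Reagent: Alexa488-FN, 24 nM final / Read-out: inhibition of fibronectin deposition signal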
HIV Env fusion: HIV envelope-mediated fusion inhibition; HeLa-JRFL Env/CEM21 cell fusion, luciferase; inhibition, % at 12.3 µM; 360,000 compounds, 1.1% hits; AID 651610;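 active = mean replicate inhibition score of at least 50 and every replicate individually at or above 50; inconclusive = only one of the two criteria met; inactive = mean below 50 and not all replicates reaching 50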;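 also: 0% = plate neutral controls and 100% = maraviroc near 300 nM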
PGC1a acetyl inh: lowers PGC1a acetylation signal in U2OS cells; AlphaScreen anti-acetyl-lysine; with virally co-expressed GCN5 acetyltransferase; inhibition, % at 15.6 µM; 350,000 compounds, 0.17% hits; AID 651687;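 active = every replicate shows inhibition of at least 40%; inconclusive = mean inhibition at least 40% but some replicate below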;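 also: 0% = neutral control wells and 100% = positive control wells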
PAX8 inh HTS: inhibitors of PAX8 transcriptional activity in RMG-I cells. RMG-I TPO-luciferase reporter, SteadyGlo, 24 h. AID 652154. 360,000 compounds, 1.2% hits. inhibition, % at 12.6 µM;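 active = mean replicate inhibition at least 60% with every replicate also reaching 60%; inconclusive = only one of the two criteria is met; inactive = mean below 60% and not all replicates reaching 60%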;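 also: luciferase light reporting Pax8 driven TPO promoter activity; plate controls were median of neutral control wells for no effect and mitoxantrone controls for full effect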
EWS-Fli inh: EWS/Fli transcriptional activity inhibition | A673 NR0B1-luciferase reporter, viability-normalised | 350,000 compounds, 0.67% hits | inhibition, % at 12.6 µM;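 active = mean inhibition of at least 50% after viability correction, with every replicate also passing that limit; inconclusive = mean reaches 50% but only one of two replicates passes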;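 also: firefly luciferase signal divided by Alamar Blue viability fluorescence both relative to DMSO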
F508del corr: CFTR F508del correction in bronchial cells; CFBE cells, YFP halide quenching; stimulated with forskolin plus potentiator P3; % fluorescence drop versus neutral controls; activity (quench increase), % at 7.58 µM; 350,000 compounds, 0.36% hits; AID 720511;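 active = mean added fluorescence quench of at least 8% versus neutral control, with both replicates also reaching 8%; inconclusive = only one of the mean or replicate conditions met; inactive = mean below 8% and not both replicates reaching 8%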;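 also: cells transiently co-express mutant CFTR-F508del with the halide-sensitive YFP; corrector assay measuring rescue of mutant channel to the surface after 24 h compound exposure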
The depositor's hits bear a star; [ ] = remark or other dose. Most compounds without a hit are left out; they make up all but 2.3% or so of the library.

Screening CC(C)NC(=O)NC(=O)COC(=O)c1ccc(S(=O)(=O)Nc2ccccc2)cc1 returned FN deposition inh 5.7, HIV Env fusion -4.9, PAX8 inh HTS -5.5, EWS-Fli inh 10.5 and F508del corr 22.8*.
Screening CC1(C)C2CCC1(C)C(OCC[N+](C)(C)CC(=O)OC1CCCCC1)C2 (stereo unspecified) returned FN deposition inh -11.1, HIV Env fusion 74.2*, PGC1a acetyl inh -1.9, PAX8 inh HTS 50.8, EWS-Fli inh 14.7 and F508del corr -0.5.
For O=C(C(c1ccccc1)N1CCOCC1)N1CCOCC1 (stereo unspecified) the results were PGC1a acetyl inh 4.5.
For O=C(CCN1C(=O)c2ccccc2C1=O)N1CCN(c2ccccc2)CC1 the results were HIV Env fusion 10.1 and PGC1a acetyl inh -5.3.
For O=C(O)c1cccc(Nc2ccnc(Nc3cccc(C(=O)O)c3)n2)c1 the results were FN deposition inh 2.3, HIV Env fusion 59.1*, PAX8 inh HTS 23.9, EWS-Fli inh 63.2* and F508del corr -0.5.
C[C@H](CO)N1C[C@H](C)[C@@H](CN(C)C(=O)Nc2ccccc2)Oc2ncc(-c3ccccc3)cc2C1=O was read as FN deposition inh -19.0, HIV Env fusion -17.8[16.7 µM], PGC1a acetyl inh -3.1, PAX8 inh HTS 17.2, EWS-Fli inh 5.0 and F508del corr -2.6.
Screening COC(=O)[C@]12C[C@H](CC(=O)NCc3cccc(C(F)(F)F)c3)C(=O)N(CCc3ccc(OC)c(OC)c3)C1=C[C@H](C(C)(C)C)O[C@@H]2C returned FN deposition inh -9.3, HIV Env fusion -10.1, PAX8 inh HTS 27.5, EWS-Fli inh 16.6 and F508del corr -0.4.
`CC(C)(C)C1CCc2onc(C(=O)NCc3ccc(F)cc3)c2C1` (stereo unspecified) gave FN deposition inh -3.9, HIV Env fusion 76.1* and PGC1a acetyl inh 2.0.
C/C(=N\NC(=O)CN1CCCCC1)c1ccccc1O was read as FN deposition inh 12.3, HIV Env fusion 0.6, PGC1a acetyl inh 43.8*, PAX8 inh HTS -6.0, EWS-Fli inh -14.5 and F508del corr 2.0.
Screening O=C(C1CCOCC1)N1CC(=O)N2[C@H](C1)[C@H](c1ccc(C#CC3CCCCC3)cc1)[C@@H]2CO returned FN deposition inh -1.9, PGC1a acetyl inh -1.3, PAX8 inh HTS -0.1, EWS-Fli inh 3.7 and F508del corr -3.1.
`CC(=O)Nc1cccc2c1O[C@H](CN(C)C(=O)NC(C)C)[C@@H](C)CN(C)C2=O` gave FN deposition inh -0.1.
COc1ccc(S(=O)(=O)Nc2ccc3c(c2)CC(=O)N([C@@H](C)CO)C[C@H](C)[C@H](CN(C)S(=O)(=O)c2ccc(F)cc2)O3)cc1 was read as HIV Env fusion 65.6*[16.7 µM], PGC1a acetyl inh 5.6, PAX8 inh HTS -3.8, EWS-Fli inh 2.5 and F508del corr -0.4.
`O=C(c1cccc(F)c1)N1CCCCN2[C@H](C1)[C@H](c1ccc(-c3ccc(F)cc3)cc1)[C@@H]2CO` gave PGC1a acetyl inh 7.3, PAX8 inh HTS -4.1, EWS-Fli inh -6.9 and F508del corr 0.0.
For COc1ccccc1C#Cc1ccc([C@H]2[C@@H](C#N)N(C(=O)C3CCC3)[C@@H]2CO)cc1 the results were FN deposition inh 9.6, HIV Env fusion -13.1[16.7 µM], PGC1a acetyl inh -8.0, PAX8 inh HTS 3.9, EWS-Fli inh -1.0 and F508del corr 0.2.
Cc1ccc(S(=O)(=O)N2CCN(C(=O)COC(=O)/C=C/c3ccc(Cl)cc3)CC2)c(C)c1 was read as FN deposition inh 8.6, HIV Env fusion -4.6, PAX8 inh HTS -0.6, EWS-Fli inh 0.1 and F508del corr 17.3*.
`COCCNC(=O)c1ccccc1NC(=O)c1ccccc1N(C)S(=O)(=O)c1ccc(C)cc1` gave PGC1a acetyl inh 2.9.
`Cc1cccc(Oc2ccc(N)cc2)c1` gave FN deposition inh 6.9 and HIV Env fusion -3.7.
CCOC(=O)CS(=O)(=O)c1nc(-c2ccccc2)cc(C(F)(F)F)n1 was read as PGC1a acetyl inh 58.2*.
Screening Cn1cc(/C=N/n2cnc3scc(-c4ccc(Cl)cc4)c3c2=O)c2ccccc21 returned FN deposition inh 11.9, HIV Env fusion -275.2, PGC1a acetyl inh 18.7 and PAX8 inh HTS 64.8*.
Screening O=C(C[C@@H]1C[C@H]2c3cc(NC(=O)NC4CCCC4)ccc3O[C@H]2[C@H](CO)O1)NCc1ccc(Oc2ccccc2)cc1 returned FN deposition inh -2.0, HIV Env fusion -28.4[16.7 µM], PGC1a acetyl inh -3.0, PAX8 inh HTS 66.1*, EWS-Fli inh 60.4* and F508del corr 4.9.
`O=Nc1c2cc3ccccc3[nH]c-2c2ccccc12` gave FN deposition inh 0.2, HIV Env fusion -386.9, PGC1a acetyl inh -15.9, PAX8 inh HTS -33.4, EWS-Fli inh -118.7 and F508del corr -1.6.
`O=C(N/N=C/c1c(O)ccc2ccccc12)c1ccc(Br)o1` gave HIV Env fusion 29.5, PAX8 inh HTS 59.6 and F508del corr 12.4*.
Screening CO[C@@H]1CN(C)C(=O)c2ccc(NC(C)=O)cc2OC[C@@H](C)N(Cc2cccnc2)C[C@@H]1C returned PGC1a acetyl inh 20.9, EWS-Fli inh -5.4 and F508del corr 0.8.
O=C(Cn1nc(CNc2ccc(Cl)cc2)[n+]2c1CCCCC2)c1ccccc1 was read as FN deposition inh 4.7, HIV Env fusion 22.4, PAX8 inh HTS 17.3, EWS-Fli inh 0.4 and F508del corr -1.6.
Screening O=C(C[C@@H]1C[C@@H]2c3cc(NS(=O)(=O)c4ccc(F)cc4)ccc3O[C@@H]2[C@H](CO)O1)NCc1ccccc1 returned FN deposition inh -1.8, HIV Env fusion -4.9[16.7 µM], PGC1a acetyl inh 0.5, PAX8 inh HTS 15.5, EWS-Fli inh -1.3 and F508del corr -1.1.
S=c1[nH]nc(C2CCCCC2)n1/N=C/c1ccncc1 was read as FN deposition inh 7.3, HIV Env fusion 55.7*, PAX8 inh HTS -56.6, EWS-Fli inh -13.7 and F508del corr 0.0.
Screening CO[C@@H]1CN(C)C(=O)c2ccc(NC(=O)c3ccc4c(c3)OCO4)cc2OC[C@H](C)N(CC2CC2)C[C@@H]1C returned FN deposition inh -4.4, PGC1a acetyl inh -7.1, PAX8 inh HTS 2.5, EWS-Fli inh -4.9 and F508del corr -3.9.
`C[C@H]1CN([C@@H](C)CO)S(=O)(=O)c2ccc(C3=CCCC3)cc2O[C@H]1CN(C)S(C)(=O)=O` gave HIV Env fusion 11.2[16.7 µM], PGC1a acetyl inh -5.1, EWS-Fli inh -8.4 and F508del corr -1.3.

High-throughput results from PubChem BioAssay.
